For assay [1], the target named is T1, DNA topoisomerase 1 (Homo sapiens) (UniProt P11387).
T1 sequence (whole entry): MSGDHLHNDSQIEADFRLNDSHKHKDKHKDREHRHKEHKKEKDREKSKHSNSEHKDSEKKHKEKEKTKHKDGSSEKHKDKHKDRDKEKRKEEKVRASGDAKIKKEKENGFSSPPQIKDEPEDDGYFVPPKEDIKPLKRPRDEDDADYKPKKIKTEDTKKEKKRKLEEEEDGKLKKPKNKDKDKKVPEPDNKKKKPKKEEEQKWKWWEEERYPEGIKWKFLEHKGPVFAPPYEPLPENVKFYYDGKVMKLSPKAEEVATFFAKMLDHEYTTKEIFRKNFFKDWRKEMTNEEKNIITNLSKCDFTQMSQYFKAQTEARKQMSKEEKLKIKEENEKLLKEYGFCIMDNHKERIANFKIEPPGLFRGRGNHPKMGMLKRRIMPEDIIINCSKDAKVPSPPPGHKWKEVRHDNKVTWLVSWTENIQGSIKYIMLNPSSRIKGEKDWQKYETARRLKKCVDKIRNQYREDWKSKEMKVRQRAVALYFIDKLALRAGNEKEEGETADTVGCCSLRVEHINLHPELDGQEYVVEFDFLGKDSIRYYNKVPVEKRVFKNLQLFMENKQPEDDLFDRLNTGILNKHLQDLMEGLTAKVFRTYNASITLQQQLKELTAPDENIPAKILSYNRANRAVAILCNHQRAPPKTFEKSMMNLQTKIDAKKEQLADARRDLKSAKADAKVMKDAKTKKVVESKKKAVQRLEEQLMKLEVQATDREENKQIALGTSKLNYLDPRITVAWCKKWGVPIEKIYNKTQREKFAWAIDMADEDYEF
As to the kind of experiment: Inhibition of topoisomerase 1 DNA cleavage activity. The procedure, abridged:
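Human topoisomerase I (2 units) incubated with 0.25 μg DNA I for 30 min at 37 °C with or without compound. Stopped with 1% SDS, proteinase K (50 μg/mL, 15 min, 37 °C), extracted twice with CIA, and run on 1% agarose (3.5 h, 75 V). Gel stained afterwards with ethidium bromide. Active concentration is the lowest giving complete inhibition, i.e. no relaxed or linear DNA.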

Assay [2] deals with CT26. As to the kind of experiment: Antiproliferative activity against mouse CT26 cell line at 10 uM. In kind it is functional. The procedure, abridged: (§1)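 Growth inhibition at the top 10 μM concentration of a 72 h XTT/PMS proliferation assay (4 h stain, 492 nm, four wells), expressed against 0.1% DMSO control. Cells were in phenol-red-free RPMI with 10% FCS, seeded at 2000 cells/well (HCT15, PC3, CT26, Renca) or 1000 cells/well (HT29), and dosed 24 h after seeding.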

In assay [3] the test system is Renca. The experiment in a line: Antiproliferative activity against mouse Renca cell line at 10 uM. In kind it is functional. The gist of the method:
as §1

Assay [4] concerns PC-3. The experiment in a line: Antiproliferative activity against human PC3 cell line at 10 uM. The class given is functional. The procedure, abridged:
as §1

For assay [5], the system named is HCT-15. As to the kind of experiment: Antiproliferative activity against human HCT15 cell line at 10 uM. The class given is functional. The procedure, abridged: as §1
In assay [6] the target is DNA topoisomerase II (Homo sapiens) (UniProt P11388+Q02880). The experiment in a line: Inhibition of topoisomerase 2 DNA cleavage activity. The class given is protein assay. The gist of the method: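 Human topoisomerase II (4 units) incubated with 0.25 μg pRYG DNA and 0.5 mM ATP (final) for 30 min at 37 °C. Stopped with 1% SDS, proteinase K (50 μg/mL, 15 min), CIA extraction, and 1% agarose gel at 75 V for 3.5 h, then post-stained with 0.5 μg/mL ethidium bromide. Reported value is the lowest concentration abolishing relaxed or linear DNA.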

Assay [7] concerns HT-29. The experiment in a line: Antiproliferative activity against human HT29 cell line at 10 uM. In kind it is functional. The procedure, abridged: as §1
Assay [8] deals with HCT-15. The experiment in a line: Antiproliferative activity against human HCT15 cell line. The class given is functional, cell-based. The procedure, abridged:
(§2)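 Cells grown in RPMI with 10% heat-inactivated FCS, no antibiotics, 37 °C, 5% CO2, and checked mycoplasma-free. Seeded at 2000 cells/well (HCT15, PC3, CT26, Renca) or 1000 cells/well (HT29). After 24 h, exposed for 72 h to nine concentrations from 1 nM to 10 μM in phenol-red-free medium, 0.1% DMSO final. Read by XTT/PMS reduction (4 h, 492 nm), four wells per concentration. IC50 from a four-parameter logistic fit of growth as % of DMSO control.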

The subject of assay [9] is CT26. The experiment in a line: Antiproliferative activity against mouse CT26 cell line. In kind it is functional, cell-based. The gist of the method:
as §2

For assay [10], the system named is Renca. As to the kind of experiment: Antiproliferative activity against mouse Renca cell line. In kind it is functional, cell-based. The procedure, abridged: as §2
In assay [11] the test system is HT-29. The experiment in a line: Antiproliferative activity against human HT29 cell line. The class given is functional, cell-based. The gist of the method: as §2
Assay [12] deals with PC-3. The experiment in a line: Antiproliferative activity against human PC3 cell line. In kind it is functional, cell-based. The gist of the method:
as §2

One may read the inhibition as the drop in the measured response relative to a control, in per cent. Regarding `Cc1ccc(S(=O)(=O)n2cc3c4c2C(=O)c2[nH]nc(-c5ccc(O)cc5)c2C4=NCC3)cc1`, the values for the Inhibition in assay [1] and in assay [6] were 30 µM and > 100 µM, respectively. Also, the inhibition at 10 µM with CT26 [2] came to 0%; with Renca [3] it was 0%; in the assay with PC-3 [4], 0%; with HCT-15 [5] it was 0%; in the assay with HT-29 [7], 23%.

As usually defined, the IC50 is the concentration at which inhibition is half-maximal. Read a high IC50 as a need for much substance. With `O=C1c2[nH]cc3c2C(=NCC3)c2[nH]nc(-c3ccccc3)c21`, the Inhibition in [1] and in [6] was > 100 µM throughout. Moreover, half-maximal inhibition with HCT-15 [8] (IC50) was put at 2.7 µM. The inhibition at 10 µM in the assay with CT26 [2] turned out to be 0%; in the assay with Renca [3], 0%; in the assay with PC-3 [4], 0%; in the assay on HT-29 [7], 47%.

Regarding `O=C1c2c[nH]nc2C2=NCCc3c[nH]c1c32`, the results for the Inhibition in assay [1] and in assay [6] were > 100 µM and 100 µM, respectively. Besides, the inhibition at 10 µM was determined as 0% with CT26 [2]; 0% with Renca [3]; 0% with PC-3 [4]; 25% in the assay on HCT-15 [5]; 45% in the assay on HT-29 [7].

For the compound `O=C1c2[nH]cc3c2C(=NCC3)c2n[nH]c(-c3ccc(O)cc3)c21`, the Inhibition in assay [1] is 300 µM; in assay [6], > 300 µM. The inhibition at 10 µM in the assay with CT26 [2], in the assay on Renca [3], in the assay on PC-3 [4], in the assay with HCT-15 [5] and with HT-29 [7] was 0% each time.

Take `Cc1ccc(S(=O)(=O)n2cc3c4c2C(=O)c2cn[nH]c2C4=NCC3)cc1`: the Inhibition was 300 µM in assay [1] and > 300 µM in assay [6]. Besides, the inhibition at 10 µM with CT26 [2], with Renca [3], in the assay with PC-3 [4], in the assay on HCT-15 [5] and with HT-29 [7] was 0% in each case.

In turn, `Cc1ccc(S(=O)(=O)n2cc3c4c2C(=O)c2c(cnn2C)C4=NCC3)cc1` showed an Inhibition in [1] of 300 µM. Also, the IC50 worked out at 6.5 µM in the assay with HCT-15 [8]; 5.3 µM with CT26 [9]; 140 nM in the assay on Renca [10]; 3100 nM in the assay on HT-29 [11]; 4.9 µM in the assay with PC-3 [12].

Consider `O=C1c2[nH]ncc2C2=NCCc3c[nH]c1c32`, for which the values for the Inhibition in [1] and in assay [6] were > 100 µM and 100 µM, respectively. For the same compound, the inhibition at 10 µM in the assay on CT26 [2], in the assay with Renca [3], in the assay with PC-3 [4], in the assay on HCT-15 [5] and in the assay with HT-29 [7] was 0% in each case.

As to `CC[C@@]1(O)C(=O)OCc2c1cc1n(c2=O)Cc2cc3ccccc3nc2-1` [CAMPTOTHECIN], the IC50 with HCT-15 [8] was determined as 0.018 µM; with CT26 [9], 0.034 µM; in the assay with Renca [10] it was 304 nM; in the assay with HT-29 [11], 30 nM; with PC-3 [12], 0.052 µM.

On to `Cn1ncc2c1C(=O)c1[nH]cc3c1C2=NCC3`, for which the Inhibition in assay [1] and in assay [6] was > 100 µM throughout. In addition, the inhibition at 10 µM with CT26 [2] came out at 7%; with Renca [3] it was 6%; in the assay with PC-3 [4], 0%; in the assay with HCT-15 [5], 0%; with HT-29 [7] it was 4%.

Consider `Cc1ccc(S(=O)(=O)n2cc3c4c2C(=O)c2c(-c5ccccc5)n[nH]c2C4=NCC3)cc1`, for which the Inhibition in assay [1] was 100 µM; in assay [6], > 100 µM. Besides, the inhibition at 10 µM in the assay on CT26 [2], in the assay with Renca [3], in the assay with PC-3 [4], with HCT-15 [5] and in the assay on HT-29 [7] was 0% throughout.

As to `O=C1c2n[nH]c(-c3ccc(O)cc3)c2C2=NCCc3c[nH]c1c32`, the results for the Inhibition in [1] and in assay [6] were > 100 µM and 100 µM, respectively. Moreover, the inhibition at 10 µM in the assay on CT26 [2], in the assay with Renca [3], in the assay with PC-3 [4], with HCT-15 [5] and in the assay on HT-29 [7] was 0% throughout.

Take `Cc1ccc(S(=O)(=O)n2cc3c4c2C(=O)c2n[nH]cc2C4=NCC3)cc1`: the Inhibition in assay [1] is 100 µM; in assay [6], > 100 µM. Moreover, the inhibition at 10 µM in the assay on CT26 [2], in the assay on Renca [3], in the assay on PC-3 [4], in the assay with HCT-15 [5] and in the assay on HT-29 [7] was 0% throughout.

Turning to `Cc1ccc(S(=O)(=O)n2cc3c4c2C(=O)c2c(-c5ccc(O)cc5)n[nH]c2C4=NCC3)cc1`, the Inhibition was 10 µM in assay [1] and 100 µM in [6]. Also, the inhibition at 10 µM in the assay on CT26 [2] turned out to be 0%; in the assay with Renca [3] it was 0%; in the assay with PC-3 [4], 0%; in the assay with HCT-15 [5] it was 0%; with HT-29 [7] it was 41%.

As for `Cc1ccc(S(=O)(=O)n2cc3c4c2C(=O)c2c(n[nH]c2C2(O)C(=O)N(C)c5ccccc52)C4=NCC3)cc1` (configuration not stated), in assay [1], the Inhibition was > 100 µM. For the same compound, the IC50 in the assay with HCT-15 [8] is 1.6 µM; in the assay with CT26 [9] it was 2.9 µM; in the assay with Renca [10], 1900 nM; in the assay with HT-29 [11], 2900 nM; with PC-3 [12] it was 5.2 µM.

As for `Cn1ncc2c1C1=NCCc3c[nH]c(c31)C2=O`, the Inhibition in assay [1] was > 100 µM; in assay [6], 100 µM. Moreover, the inhibition at 10 µM with PC-3 [4] and in the assay on HCT-15 [5] was 0% throughout. Also, the IC50 in the assay on CT26 [9] stood at 7 µM; with Renca [10], 6300 nM; in the assay on HT-29 [11], 3600 nM.

For `COc1cc([C@@H]2c3cc4c(cc3[C@@H](O[C@@H]3O[C@@H]5CO[C@@H](C)O[C@H]5[C@H](O)[C@H]3O)[C@H]3COC(=O)[C@H]23)OCO4)cc(OC)c1O` [ETOPOSIDE], the IC50 was 4.5 µM with HCT-15 [8]; 0.2 µM in the assay with CT26 [9]; 2900 nM with Renca [10]; 6600 nM in the assay with HT-29 [11]; 7.8 µM with PC-3 [12]. In assay [6], this compound returned an Inhibition of 100 µM.

Take `Cc1ccc(S(=O)(=O)n2cc3c4c2C(=O)c2[nH]nc(-c5ccccc5)c2C4=NCC3)cc1`: the Inhibition in [1] is 300 µM. In addition, the inhibition at 10 µM with CT26 [2], in the assay on Renca [3], in the assay on PC-3 [4], with HCT-15 [5] and in the assay with HT-29 [7] was 0% throughout.

For the compound `O=C1c2[nH]cc3c2C(=NCC3)c2c(-c3ccccc3)n[nH]c21`, the Inhibition in assay [1] is 100 µM; in [6], > 100 µM. For the same compound, the inhibition at 10 µM with CT26 [2], in the assay with Renca [3], in the assay on PC-3 [4], in the assay with HCT-15 [5] and in the assay on HT-29 [7] was 0% each time.

With `Cc1ccc(S(=O)(=O)n2cc3c4c2C(=O)c2cnn(C)c2C4=NCC3)cc1`, the Inhibition in assay [1] and in [6] was > 100 µM each time. Also, the 50% inhibitory concentration (IC50) in the assay on HCT-15 [8] came to 5 µM; in the assay with CT26 [9] it was 4.9 µM; in the assay with Renca [10] it was 4600 nM; in the assay with HT-29 [11], 1900 nM; with PC-3 [12] it was 5.8 µM.

For the origin of these results see ChEMBL document CHEMBL1147676, “Synthesis and antitumor characterization of pyrazolic analogues of the marine pyrroloquinoline alkaloids: wakayin and tsitsikammamines” (J Med Chem, 2006).
